Compound activity deposited in PubChem BioAssay by Broad Institute.
An excerpt weighted towards active compounds, which were near 2.1% of everything screened.
Cneo AK release – Cryptococcus neoformans cell lysis inducers, primary screen, AK release luminescence, single concentration; C. neoformans lysis, adenylate kinase release luminescence, 4 h; normalised: neutral wells 0, clomiphene wells 100; lysis activity, % at 15 µM; hit rate 0.2% among 360,000;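 active means mean lysis activity across replicates of at least 80%, whatever share of replicates individually reach that level; inactive means mean lysis activity below 80%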
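Material: C. neoformans cells | Amount: Yeast cell density of 5 × 10^6 cells/mL | Medium: Fresh YPD growth medium | Dosing: Single dose | Times: Static 4 h at 37 °C with compound, 1 h detection | Detection: AK luminescence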
C2C12 statin – suppressors of statin myotoxicity in C2C12 myotubes, primary screen, cell-based, single point, plate reader | C2C12 myotubes + simvastatin, ATP luminescence, 48 h; scaled: DMSO 0, geranylgeraniol control 100 | rescue of ATP level, % at 7.49 µM | hit rate 0.78% among 330,000;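 active means mean ATP rescue above about 67%, or every replicate alone reaching that limit, limit read from the data, passing the limit was not always enough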;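 further: myotubes were challenged with 10 µM simvastatin during compound exposure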
Xi reactivation – activators of inactive X chromosome reactivation, primary screen, imaging, XiGFP fibroblasts, GFP high-content imaging, set 2 | activation, % at 7.58 µM | AID 743238, 2013 | XiGFP mouse fibroblasts, % GFP-positive cells imaging, 3 d; cells co-treated with 5-aza-dC sensitizer; scaled so ellipticine positive control = 100% | hit rate 0.055% among 360,000;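 active means mean normalized replicate activation at least 10% and every replicate at or above 10%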;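 further: 0% = median of on-plate neutral control wells and 100% = ellipticine 6 µM median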
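Material: XiGFP fibroblasts, SV40-immortalized. Buffer or medium: DMEM plus 5-aza-dC sensitizer. Compound: single concentration per compound, delivered by pin transfer. Times: 3 days compound exposure. Controls: ellipticine 6 µM.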
DENV2 CPE – inhibitors of DENV2 cytopathic effect, primary screen, cell-based, plate reader, single concentration; hit rate 1.7% among 350,000; DENV2-infected cells, cytopathic effect rescue; CPE inhibition, % at 9.99 µM; in the data active means CPE inhibition above about 20%, passing the limit was not always enough; tested in BHK-21 cells;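 further: 0% = median of neutral control wells and 100% = median of positive control wells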
The depositor's hits bear a star; ? = inconclusive; . = not tested or not shown.

SMILES	Cneo AK release	C2C12 statin	Xi reactivation	DENV2 CPE
Cc1ccnc(NC(=O)C(Cc2ccccc2)NC(=O)c2ccccc2)c1 (stereo unspecified)	1	-6	0	38*
O=C(C[C@@H]1C=C[C@@H](NC(=O)Cc2ccccn2)[C@@H](CO)O1)NCCc1ccncc1	44	-10	0	6
O=C(CC1NCCNC1=O)Nc1ccccc1 (stereo unspecified)	.	.	0	5
Cc1ccc(-c2nnc(-c3ccccc3)c(-c3ccccc3)n2)cc1	1	.	0	-7
O=C1CCCC/C=C\C[C@H](CC(=O)N(CCO)Cc2ccccc2)C(=O)N[C@@H](Cc2ccccc2)CO1	8	3	0	17
CC=Cc1ccc2n(c1=O)C[C@H]1[C@H](CO)[C@@H](C(=O)N3CCc4ccccc4C3)N(C(=O)C3CCC3)[C@@H]21 (mixture of isomers)	53	-3	0	62*
CC(C)C[C@@H](CO)N1CCN(Cc2cccc(C#N)c2)CCC1=O	0	-1	0	20*
CCCN1[C@@H]2c3ccc(-c4ccc(OC)cc4)c(=O)n3C[C@@H]2[C@@H](CO)[C@@H]1C(=O)NCC	-1	9	0	-6
COc1cccc(S(=O)(=O)N2CC[C@H]3[C@H](CO)Nc4ccc(C#Cc5ccccc5)cc4[C@H]32)c1	-7	-10	0	31*
CCCNC(=O)Nc1ccc2c(c1)OC[C@H](C)N(C(=O)CC)C[C@H](C)[C@@H](OC)CN(C)C2=O	.	.	0	31*
Cc1cc2oc3ccc(NCCCN4CCOCC4)cc3c(=O)c2cc1C	3	-5	0	37*
COCC#Cc1ccc([C@H]2[C@@H](CO)N3CCCCN(Cc4cccnc4)C[C@@H]23)cc1	0	.	0	57*
COc1ccc(S(=O)(=O)Nc2ccc3c(c2)C(=O)N([C@H](C)CO)C[C@H](C)[C@H](CN(C)C(=O)Nc2ccccc2)O3)cc1	90*	0	0	16
CC(C)NC(=O)Nc1ccc2c(c1)C(=O)N([C@H](C)CO)C[C@@H](C)[C@H](CN(C)Cc1ccc3c(c1)OCO3)O2	-1	-5	1	-6
Cc1ccc(S(=O)(=O)Nc2cccc3c2O[C@H](CN(C)S(=O)(=O)c2ccc(C)cc2)[C@@H](C)CN([C@H](C)CO)C3=O)cc1	0	1	1	7
C[C@H]1CN([C@@H](C)CO)S(=O)(=O)c2ccc(C#Cc3ccc(F)cc3)cc2O[C@@H]1CN(C)C(=O)NC1CCCC1	0	13	-1	-25
C[C@H](CO)N1C[C@H](C)[C@@H](CN(C)S(=O)(=O)c2ccc(F)cc2)OCCCC[C@H](C)Oc2ccc(NC(=O)c3ccncc3)cc2C1=O	1	.	0	-1
COc1cc(C2NC(=O)NC(C)=C2C(=O)OC2CCCC(C)C2)cc(Br)c1O (stereo unspecified)	0	3	0	46*
COc1ccc(S(=O)(=O)Nc2ccc3c(c2)C(=O)N([C@H](C)CO)C[C@H](C)[C@@H](CN(C)C(=O)Nc2ccccc2)O3)cc1	0	1	0	4
COc1cccc(C(=O)c2c(-c3ccccc3)ncc3cc(OC)c(OC)cc23)c1	-11	-13	?	27*
CC1(C)CC[C@]2(C(=O)O[C@@H]3O[C@H](CO)[C@@H](O)[C@H](O)[C@H]3O)CC[C@]3(C)C(=CCC4[C@@]5(C)CC[C@H](O[C@@H]6O[C@H](C(=O)O)[C@@H](O[C@H]7OC[C@@H](O)[C@@H](O)[C@@H]7O)[C@H](O)[C@H]6O)C(C)(C)C5CC[C@]43C)[C@@H]2C1 (stereo partly specified)	-7	-11	0	81*
CCS(=O)(=O)Nc1ccc2c(c1)C(=O)N(C)C[C@H](OC)[C@@H](C)CN(C(C)=O)[C@@H](C)CO2	7	8	-1	-5
O=C(C[C@H]1C=C[C@@H](NC(=O)CC2CC2)[C@H](CO)O1)NCc1ccc(Cl)cc1	0	2	0	-8
CCCNC(=O)N1CC2(C1)CN(Cc1ccccn1)[C@@H](CO)c1c2c2ccc(OC)cc2n1C	.	.	0	9
Cc1ccc(NC(=O)CSCC(=O)N2CCN(C(=O)c3ccco3)CC2)cc1	-1	3	0	6
COc1ccc(NC(=O)CSc2n[nH]c(-c3ccco3)n2)cc1	2	6	0	1
Cn1c(=O)c2c(nc3n2CC(O)CN3c2ccc(O)cc2)n(C)c1=O (stereo unspecified)	-1	-13	0	39*
CC(C)Sc1nc2c(c(=O)[nH]c(=O)n2C)n1Cc1ccc(Cl)cc1	0	149*	.	.
C[C@H]1CN([C@@H](C)CO)C(=O)c2cc(NS(=O)(=O)c3ccc(Cl)cc3)ccc2O[C@H]1CN(C)S(=O)(=O)c1cccs1	-1	?	0	22*
